According to publication PMC9056854 (RSC Advances, 2020):

Experiment: Thermal denaturation study
Assay type: physicochemical
Settings: 3 μM duplex, 10 mM sodium phosphate (pH 7.0), 100 mM NaCl; relative to siRNA 1
How it was run: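 UV melting of duplexes at 3 μM in 10 mM sodium phosphate (pH 7.0) with 100 mM NaCl, heated at 0.5 °C min−1. ΔTm is the Tm of the peptide-conjugated duplex minus the Tm of the unmodified duplex.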

Row | Substance | ΔTm [Tm(siRNAmod) − Tm(siRNAunmod)]
1 | 5′-GGCCUUUCACUACUCCUACTTR^E-R8A7-3′ [siRNA 3] | +0.5 °C
2 | 5′-GGCCUUUCACUACUCCUACTTR^E-R8G7-3′ [siRNA 2] | +0.9 °C
